For 55 compounds, inhibition and IC50 results are on record in ChEMBL document CHEMBL3352280, “Modulation of cAMP-specific PDE without emetogenic activity: new sulfide-like PDE7 inhibitors” (J Med Chem, 2014).

Test [1] deals with T1, High affinity 3',5'-cyclic-AMP phosphodiesterase 7A (Homo sapiens, UniProt Q13946). Kind of test: Inhibition of human recombinant PDE7A1 assessed as inhibition of hydrolysis of [3H]cAMP at 10 uM after 20 mins by scintillation proximity assay. In short, it runs like this:
(§1)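 Scintillation proximity assay with human recombinant enzyme: PDE7A1 0.02 U, PDE3A 0.02 U, PDE7B 0.5 U, PDE8A 0.5 U. Enzyme incubated with 5 nCi [3H]cAMP and inhibitor in kit buffer for 20 min at 30 °C. SPA beads added and shaken 1 h at room temperature, settled 30 min, radioactivity counted.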

Test [2] concerns the target T1, High affinity 3',5'-cyclic-AMP phosphodiesterase 7A. Kind of test: Inhibition of human recombinant PDE7A1 assessed as inhibition of hydrolysis of [3H]cAMP after 20 mins by scintillation proximity assay. An outline of the steps: as §1
For orientation: Scintillation proximity formats need no separation of bound from free tracer.

Test [3] concerns the target cGMP-inhibited 3',5'-cyclic phosphodiesterase 3A (Homo sapiens) (UniProt Q14432). In words: Inhibition of human recombinant PDE3A assessed as inhibition of hydrolysis of [3H]cAMP at 10 uM after 20 mins by scintillation proximity assay. An outline of the steps:
as §1

Test [4] deals with 3',5'-cyclic-AMP phosphodiesterase 4D (Homo sapiens, UniProt Q08499). In words: Inhibition of human recombinant PDE4D3 assessed at 10 uM after 60 mins by IMAP fluorescence polarization assay.
Sequence of 3',5'-cyclic-AMP phosphodiesterase 4D (Q08499 whole entry): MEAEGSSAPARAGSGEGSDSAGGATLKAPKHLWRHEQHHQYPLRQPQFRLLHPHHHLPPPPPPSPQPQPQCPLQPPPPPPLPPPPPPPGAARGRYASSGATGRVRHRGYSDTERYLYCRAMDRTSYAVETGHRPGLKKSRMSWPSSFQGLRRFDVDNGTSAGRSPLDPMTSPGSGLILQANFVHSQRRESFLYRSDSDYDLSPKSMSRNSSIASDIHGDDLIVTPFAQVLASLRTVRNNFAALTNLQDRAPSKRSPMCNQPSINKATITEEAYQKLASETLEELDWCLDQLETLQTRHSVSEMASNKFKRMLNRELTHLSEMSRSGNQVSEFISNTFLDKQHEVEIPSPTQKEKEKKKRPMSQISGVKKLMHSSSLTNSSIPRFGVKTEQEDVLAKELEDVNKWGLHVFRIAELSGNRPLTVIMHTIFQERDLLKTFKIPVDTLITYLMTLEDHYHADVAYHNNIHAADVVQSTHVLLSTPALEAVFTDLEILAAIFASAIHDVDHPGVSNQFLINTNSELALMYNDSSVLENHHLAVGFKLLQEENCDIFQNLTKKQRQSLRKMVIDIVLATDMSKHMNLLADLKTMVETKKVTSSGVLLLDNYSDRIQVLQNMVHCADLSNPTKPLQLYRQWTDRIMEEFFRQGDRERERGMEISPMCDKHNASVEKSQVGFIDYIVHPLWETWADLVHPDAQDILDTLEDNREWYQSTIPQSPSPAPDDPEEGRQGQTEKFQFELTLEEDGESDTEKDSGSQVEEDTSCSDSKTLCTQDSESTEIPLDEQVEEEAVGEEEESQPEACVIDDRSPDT
Test [5] addresses 3',5'-cyclic-AMP phosphodiesterase 4B (Homo sapiens, UniProt Q07343). In words: Inhibition of human recombinant PDE4B2 assessed at 10 uM after 60 mins by IMAP fluorescence polarization assay. On the technique in general: Polarisation of emitted light reports the rotation of a fluorescent probe.

T1 sequence (Q13946 whole entry): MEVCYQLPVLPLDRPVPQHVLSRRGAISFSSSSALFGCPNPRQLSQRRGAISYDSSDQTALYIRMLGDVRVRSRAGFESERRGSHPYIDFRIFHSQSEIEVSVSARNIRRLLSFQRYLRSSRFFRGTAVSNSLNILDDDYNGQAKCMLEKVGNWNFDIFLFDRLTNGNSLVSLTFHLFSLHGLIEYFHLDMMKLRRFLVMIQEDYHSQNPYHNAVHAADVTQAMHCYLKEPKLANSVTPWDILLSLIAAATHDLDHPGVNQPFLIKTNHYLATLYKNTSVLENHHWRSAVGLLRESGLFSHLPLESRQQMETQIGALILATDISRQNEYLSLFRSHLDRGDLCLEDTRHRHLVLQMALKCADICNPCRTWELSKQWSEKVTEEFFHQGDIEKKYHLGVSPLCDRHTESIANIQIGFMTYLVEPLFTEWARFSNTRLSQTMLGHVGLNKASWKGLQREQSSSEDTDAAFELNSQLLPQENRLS
Sequence of 3',5'-cyclic-AMP phosphodiesterase 4B (Q07343 whole entry): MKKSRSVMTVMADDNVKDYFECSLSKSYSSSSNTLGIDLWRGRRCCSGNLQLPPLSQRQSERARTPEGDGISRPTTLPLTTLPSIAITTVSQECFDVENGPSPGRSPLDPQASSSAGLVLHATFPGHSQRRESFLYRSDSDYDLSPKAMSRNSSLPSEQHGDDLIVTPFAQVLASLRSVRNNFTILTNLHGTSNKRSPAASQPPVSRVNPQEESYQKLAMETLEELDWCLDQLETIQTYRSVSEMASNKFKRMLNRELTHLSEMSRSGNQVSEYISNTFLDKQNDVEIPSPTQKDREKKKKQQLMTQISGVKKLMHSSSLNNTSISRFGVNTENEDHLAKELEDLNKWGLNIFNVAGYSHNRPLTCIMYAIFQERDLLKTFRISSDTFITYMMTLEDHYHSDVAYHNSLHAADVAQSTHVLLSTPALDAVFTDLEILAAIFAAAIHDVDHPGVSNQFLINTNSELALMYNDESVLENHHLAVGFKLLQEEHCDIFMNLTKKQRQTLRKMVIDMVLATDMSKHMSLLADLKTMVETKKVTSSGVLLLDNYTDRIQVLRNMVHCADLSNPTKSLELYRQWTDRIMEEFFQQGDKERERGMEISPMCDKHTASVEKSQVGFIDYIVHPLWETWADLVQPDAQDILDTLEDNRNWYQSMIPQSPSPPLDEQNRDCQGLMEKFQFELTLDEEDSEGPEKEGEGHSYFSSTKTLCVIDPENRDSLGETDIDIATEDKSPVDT
Sequence of cGMP-inhibited 3',5'-cyclic phosphodiesterase 3A (Homo sapiens) (Q14432 whole entry): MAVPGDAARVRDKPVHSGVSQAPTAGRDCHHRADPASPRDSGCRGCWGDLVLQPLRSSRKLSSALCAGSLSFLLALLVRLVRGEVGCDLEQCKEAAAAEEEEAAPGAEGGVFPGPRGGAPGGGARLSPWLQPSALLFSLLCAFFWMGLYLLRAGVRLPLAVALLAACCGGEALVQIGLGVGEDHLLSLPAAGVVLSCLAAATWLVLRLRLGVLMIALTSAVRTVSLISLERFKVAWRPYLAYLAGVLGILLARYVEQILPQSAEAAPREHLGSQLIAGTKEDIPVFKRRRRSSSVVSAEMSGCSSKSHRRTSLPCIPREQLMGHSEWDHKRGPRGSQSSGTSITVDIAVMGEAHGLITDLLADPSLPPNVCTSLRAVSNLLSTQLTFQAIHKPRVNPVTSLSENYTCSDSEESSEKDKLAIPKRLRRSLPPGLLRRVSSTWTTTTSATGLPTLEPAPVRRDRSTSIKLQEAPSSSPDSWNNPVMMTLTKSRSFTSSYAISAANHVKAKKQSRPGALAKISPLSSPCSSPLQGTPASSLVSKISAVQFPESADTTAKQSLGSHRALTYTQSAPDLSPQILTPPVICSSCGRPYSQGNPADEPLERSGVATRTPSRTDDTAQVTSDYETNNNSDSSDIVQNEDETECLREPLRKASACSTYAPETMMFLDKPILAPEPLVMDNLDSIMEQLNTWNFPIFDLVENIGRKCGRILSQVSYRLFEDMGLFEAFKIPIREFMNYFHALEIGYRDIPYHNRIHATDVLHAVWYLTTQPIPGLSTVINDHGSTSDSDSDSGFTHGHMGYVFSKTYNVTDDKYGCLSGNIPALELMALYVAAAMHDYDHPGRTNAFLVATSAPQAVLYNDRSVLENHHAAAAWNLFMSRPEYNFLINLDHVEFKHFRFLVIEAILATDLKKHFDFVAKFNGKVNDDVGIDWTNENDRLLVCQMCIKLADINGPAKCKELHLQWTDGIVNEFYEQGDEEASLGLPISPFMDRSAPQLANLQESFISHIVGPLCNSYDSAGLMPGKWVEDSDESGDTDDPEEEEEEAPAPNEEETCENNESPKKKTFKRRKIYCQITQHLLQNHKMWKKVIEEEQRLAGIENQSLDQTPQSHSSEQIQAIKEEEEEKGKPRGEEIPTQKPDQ

On to `Nc1ccc(Sc2ccc([N+](=O)[O-])cc2C(F)(F)F)cc1`, for which, in test [1], the inhibition was found to be 63%. Besides, in test [2], the IC50 was 9.27 µM.

With `Nc1ccc(Oc2ccc([N+](=O)[O-])cc2Cl)cc1`, in test [1], the inhibition was found to be 77%. Also, the IC50 in test [2] came to 2.2 µM.

Regarding `O=[N+]([O-])c1cc(Cl)c(Cl)cc1Sc1ccccc1Br`, in test [1], the inhibition came out at 49%. In addition, in test [2], the IC50 was 2.88 µM.

In the case of `CC(=O)Nc1ccc(Sc2ccc([N+](=O)[O-])cc2Cl)cc1`, in test [1], the inhibition was determined as 26%.

Consider `Cc1cnc(Sc2ccc(-c3ccccc3)cc2)c([N+](=O)[O-])c1`, for which the inhibition in test [1] was found to be 2%.

As to `c1ccc(-c2ccc(Sc3ccccn3)cc2)cc1`, the inhibition in test [1] worked out at 32%.

In the case of `O=[N+]([O-])c1ccc(Cl)cc1Sc1ccccn1`, in test [1], the inhibition is 56%. In addition, in test [2], the IC50 amounted to 7.98 µM.

As to `O=c1c2ccccc2[nH]c(=S)n1-c1ccccc1`, the inhibition in test [1] worked out at 76%. In test [2], the half-maximal inhibitory concentration (IC50) turned out to be 4.68 µM.

For `O=[N+]([O-])c1cc(Cl)ccc1SCc1ccccc1Br`, the inhibition in test [1] was found to be 31%.

For the compound `Nc1ccccc1Sc1cc(Cl)ccc1[N+](=O)[O-]`, in test [1], the inhibition was determined as 66%. The half-inhibitory concentration (IC50) in test [2] came out at 5.45 µM.

`Nc1cccc(Sc2ccc([N+](=O)[O-])cc2Cl)c1`: the inhibition in test [1] came to 78%. In addition, the IC50 in test [2] worked out at 3.2 µM.

As for `O=[N+]([O-])c1cc(Cl)ccc1Sc1ccccn1`, the inhibition in test [1] is 69%. Besides, the IC50 in test [2] came out at 3.6 µM.

Regarding `c1cnc(Sc2ccncc2)nc1`, the inhibition in test [1] is 12%.

`CC(C)c1ccccc1Sc1ccc([N+](=O)[O-])cc1Cl`: in test [1], the inhibition is 17%.

For the compound `Nc1ccccc1Sc1ccc(F)cc1[N+](=O)[O-]`, the inhibition in test [1] was 38%.

As to `Nc1cccc(Sc2ccncc2)c1`, the inhibition in test [1] worked out at 36%.

For the compound `Cc1cnc(Sc2ccncc2)c([N+](=O)[O-])c1`, the inhibition in test [1] is 27%.

For `CC(=O)NNc1ccccc1Sc1ccccc1Br`, in test [1], the inhibition stood at 27%.

Take `Nc1ccccc1Sc1ccc([N+](=O)[O-])cc1C(F)(F)F`: the inhibition in test [1] amounted to 42%.

`Nc1ccc(Sc2ccc([N+](=O)[O-])cc2Cl)cc1`: the inhibition in test [1] was 83%. Moreover, the IC50 in test [2] was 3.97 µM.

For the compound `O=[N+]([O-])c1ccc(Cl)cc1Sc1ccncc1`, in test [1], the inhibition turned out to be 80%. Moreover, the IC50 in test [2] worked out at 1.88 µM.

For `Nc1ccc(Sc2cc(Cl)ccc2[N+](=O)[O-])cc1`, the inhibition in test [1] came out at 71%. Moreover, the IC50 in test [2] is 2.2 µM.

Take `CC(=O)Nc1ccc(Sc2ccc(Cl)cc2[N+](=O)[O-])cc1`: the inhibition in test [1] was found to be 7%.

With `Nc1cccc(Sc2ccc(Cl)cc2[N+](=O)[O-])c1`, the inhibition in test [1] worked out at 68%. Further, the IC50 in test [2] stood at 5.69 µM.

For `COc1ccc(Sc2cccnc2)cc1`, the inhibition in test [1] worked out at 17%.

As for `O=[N+]([O-])c1cc(Cl)ccc1Sc1ccc(Br)cc1`, the inhibition in test [1] was found to be 11%.

In the case of `Cc1cnc(Sc2cccc(N)c2)c([N+](=O)[O-])c1`, the inhibition in test [1] worked out at 3%.

Consider `COc1ccc(Sc2ccncc2)cc1`, for which the inhibition in test [1] was 18%.

Take `Nc1ccc(Cl)cc1Sc1ccccc1[N+](=O)[O-]`: the IC50 in test [2] was determined as 7.3 µM.

For the compound `Nc1ccccc1Sc1cc(Cl)c(Cl)cc1[N+](=O)[O-]`, the inhibition in test [1] was 74%. The IC50 in test [2] was found to be 6.48 µM.

For the compound `CC(C)c1ccc(Sc2ccc(Cl)cc2[N+](=O)[O-])cc1`, the inhibition in test [1] was found to be 10%.

For the compound `Nc1ccc(Sc2ccc(F)cc2[N+](=O)[O-])cc1`, in test [1], the inhibition was 64%. The IC50 in test [2] turned out to be 6.18 µM.

Turning to `O=[N+]([O-])c1ccc(Sc2ccccc2)c(Cl)c1`, the inhibition in test [1] worked out at 74%. For the same compound, the IC50 in test [2] worked out at 2.2 µM.

On to `O=[N+]([O-])c1ccc(SCc2ccccc2Br)c(Cl)c1`, for which the inhibition in test [1] is 33%.

Take `CC(=O)Nc1ccccc1Sc1sccc1[N+](=O)[O-]`: the inhibition in test [1] came to 31%.

For `Nc1ccccc1Sc1ccc([N+](=O)[O-])cc1Cl`, the inhibition in test [1] stood at 60%. In addition, the IC50 in test [2] worked out at 8.77 µM.

In the case of `O=[N+]([O-])c1ccc(Sc2ccccc2Br)c(Cl)c1`, in test [1], the inhibition was 59%. Moreover, in test [2], the IC50 worked out at 2.14 µM.

Regarding `Nc1ccccc1Sc1ccc(Cl)cc1[N+](=O)[O-]`, in test [1], the inhibition was 69%. Besides, the IC50 in test [2] stood at 5.75 µM.

Regarding `CC(=O)Nc1ccc(Oc2ccc(Cl)cc2[N+](=O)[O-])cc1`, the inhibition in test [1] is 17%.

`O=[N+]([O-])c1ccc(Sc2cccs2)c(Cl)c1`: the inhibition in test [1] came to 69%. The IC50 in test [2] came out at 5.2 µM.

Consider `CC(C)c1ccc(Sc2ccc([N+](=O)[O-])cc2Cl)cc1`, for which the inhibition in test [1] was found to be 15%.

Turning to `CC(=O)Nc1ccc(Oc2ccc([N+](=O)[O-])cc2Cl)cc1`, in test [1], the inhibition came to 4%.

Consider `Nc1ccc(Sc2ccc(N)cc2Cl)cc1`, for which the inhibition in test [1] was 46%. In addition, the IC50 in test [2] turned out to be 6.5 µM.

Regarding `O=[N+]([O-])c1cc(Cl)ccc1Sc1cccs1`, the inhibition in test [1] stood at 81%. For the same compound, in test [2], the IC50 is 1.6 µM.

On to `O=[N+]([O-])c1ccsc1Sc1sccc1[N+](=O)[O-]`, for which the inhibition in test [1] is 31%.

In the case of `c1ccc(Sc2ccncc2)cc1`, the inhibition in test [1] came out at 44%.

As to `CC(=O)c1ccc(Sc2ccncc2)c([N+](=O)[O-])c1`, the inhibition in test [1] came out at 56%. Besides, the IC50 in test [2] is 3.8 µM.

In the case of `O=[N+]([O-])c1ccc(Cl)cc1Sc1ccc(Br)cc1`, in test [1], the inhibition amounted to 36%.

As to `CC(=O)Nc1ccccc1Sc1cc(Cl)ccc1[N+](=O)[O-]`, the inhibition in test [1] turned out to be 58%; in test [3], 10%; in test [4], 10%; in test [5], 11%. For the same compound, in test [2], the IC50 came to 2.1 µM.

With `O=[N+]([O-])c1ccc(Sc2ccc(Cl)cc2[N+](=O)[O-])cc1`, the inhibition in test [1] turned out to be 6%.

`Nc1ccc(Oc2ccc(Cl)cc2[N+](=O)[O-])cc1`: the inhibition in test [1] was found to be 70%. The IC50 in test [2] was 3.3 µM.

Consider `Nc1ccccc1Sc1sccc1[N+](=O)[O-]`, for which the IC50 in test [2] was 4.27 µM.

Consider `O=[N+]([O-])c1ccc(Sc2ccc([N+](=O)[O-])cc2Cl)cc1`, for which the inhibition in test [1] came to 1%.

For the compound `O=[N+]([O-])c1ccc(Sc2ccc(Br)cc2)c(Cl)c1`, in test [1], the inhibition is 23%.

In the case of `Nc1ccc(Sc2ccc(Cl)cc2N)cc1`, in test [1], the inhibition was found to be 13%.

By inhibition is commonly meant how much of the control response was suppressed. As a reminder, the IC50 is the concentration at which inhibition is half-maximal.
